Laboratory results taken from ChEMBL document CHEMBL1255404, “Spread of OXA-48-encoding plasmid in Turkey and beyond” (2010).
In brackets after ≈: the same amount, converted by molar mass.

How the values were obtained:
Type in all cases: functional
Escherichia coli [1] = experiment: Antimicrobial activity against Escherichia coli isolate J53 harboring pBb containing beta-lactamase OXA-48 located within transposon Tn1999.2 by Etest method
In short: (§1)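 β-Lactam MICs read with Etest strips. Strains are E. coli J53 recipient and J53 transconjugants carrying OXA-48-positive plasmids recovered from clinical enterobacterial isolates.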

Escherichia coli [2] = experiment: Antimicrobial activity against Escherichia coli isolate J53 harboring pEcA containing beta-lactamase OXA-48 located within transposon Tn1999.2 by Etest method; in short: as §1
Klebsiella pneumoniae [3] = experiment: Antimicrobial activity against Klebsiella pneumoniae isolate KpB expressing OXA-48 and CTX-M-15 by Etest method
Escherichia coli [4] = experiment: Antimicrobial activity against Escherichia coli isolate A expressing beta-lactamase OXA-48 and TEM-150 by Etest method
Klebsiella pneumoniae [5] = experiment: Antimicrobial activity against Klebsiella pneumoniae isolate KpL expressing beta-lactamase OXA-48 by Etest method
Escherichia coli [6] = experiment: Antimicrobial activity against Escherichia coli isolate J53 harboring p3A containing beta-lactamase OXA-48 located within transposon Tn1999 by Etest method; in short: as §1
Escherichia coli [7] = experiment: Antimicrobial activity against Escherichia coli isolate J53 harboring pCF containing beta-lactamase OXA-48 located within transposon Tn1999 by Etest method; in short: as §1
Escherichia coli [8] = experiment: Antimicrobial activity against Escherichia coli isolate J53 harboring pL containing beta-lactamase OXA-48 located within transposon Tn1999.2 by Etest method; in short: as §1
Klebsiella pneumoniae [9] = experiment: Antimicrobial activity against Klebsiella pneumoniae isolate Kp11978 expressing beta-lactamase OXA-48, SHV-2a and TEM-1 by Etest method
Providencia rettgeri = experiment: Antimicrobial activity against Providencia rettgeri isolate expressing beta-lactamase OXA-48 and TEM-101 by Etest method
Klebsiella pneumoniae [10] = experiment: Antimicrobial activity against Klebsiella pneumoniae isolate Kp5A expressing beta-lactamase OXA-48 and SHV-5 by Etest method
Klebsiella pneumoniae [11] = experiment: Antimicrobial activity against Klebsiella pneumoniae isolate Kp7A expressing beta-lactamase OXA-48 by Etest method
In short: (§2)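 MICs of β-lactams read from Etest strips. The test organisms are carbapenem-resistant, OXA-48-positive clinical Enterobacteriaceae isolates recovered from Turkey, Lebanon, Egypt, France and Belgium.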

Klebsiella pneumoniae [12] = experiment: Antimicrobial activity against Klebsiella pneumoniae isolate KpBEL expressing beta-lactamase OXA-48 by Etest method; in short: as §2
Citrobacter freundii = experiment: Antimicrobial activity against Citrobacter freundii isolate expressing beta-lactamase OXA-48 by Etest method
Enterobacter cloacae [13] = experiment: Antimicrobial activity against Enterobacter cloacae isolate 1 expressing beta-lactamase OXA-48 and SHV-5 by Etest method
Enterobacter cloacae [14] = experiment: Antimicrobial activity against Enterobacter cloacae isolate 2 expressing beta-lactamase OXA-48 and SHV-5 by Etest method
Escherichia coli [15] = experiment: Antimicrobial activity against Escherichia coli isolate J53 harboring p6A containing beta-lactamase OXA-48 located within transposon Tn1999 by Etest method; in short: as §1
Klebsiella pneumoniae [16] = experiment: Antimicrobial activity against Klebsiella pneumoniae isolate KpBIC expressing beta-lactamase OXA-48 by Etest method; in short: as §2
Escherichia coli [17] = experiment: Antimicrobial activity against Escherichia coli isolate J53 harboring pEnc1 containing beta-lactamase OXA-48 located within transposon Tn1999 by Etest method; in short: as §1
Escherichia coli [18] = experiment: Antimicrobial activity against Escherichia coli isolate J53 harboring pBEL containing beta-lactamase OXA-48 located within transposon Tn1999.2 by Etest method; in short: as §1
Klebsiella pneumoniae [19] = experiment: Antimicrobial activity against Klebsiella pneumoniae isolate KpI-1 expressing beta-lactamase OXA-48 and CTX-M-15 by Etest method
Klebsiella pneumoniae [20] = experiment: Antimicrobial activity against Klebsiella pneumoniae isolate Kp3A expressing beta-lactamase OXA-48 by Etest method; in short: as §2
Escherichia coli [21] = experiment: Antimicrobial activity against Escherichia coli isolate TOP10 harboring pBIC containing beta-lactamase OXA-48 located within transposon Tn1999.2 by Etest method
In short: (§3)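 β-Lactam MICs read with Etest strips. Strains are E. coli TOP10 host and TOP10 transformants made with plasmid DNA extract when conjugation failed. Transformants were selected on LB agar with ticarcillin 50 μg/ml.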

Klebsiella pneumoniae [22] = experiment: Antimicrobial activity against Klebsiella pneumoniae isolate KpI-2 expressing beta-lactamase OXA-48 and CTX-M-15 by Etest method
Klebsiella pneumoniae [23] = experiment: Antimicrobial activity against Klebsiella pneumoniae isolate KpE expressing beta-lactamase OXA-48 and CTX-M-15 by Etest method
Escherichia coli [24] = experiment: Antimicrobial activity against Escherichia coli isolate J53 harboring pEnc2 containing beta-lactamase OXA-48 located within transposon Tn1999 by Etest method; in short: as §1
Klebsiella pneumoniae [25] = experiment: Antimicrobial activity against Klebsiella pneumoniae isolate Kp6A expressing beta-lactamase OXA-48 and TEM-150 by Etest method
Escherichia coli [26] = experiment: Antimicrobial activity against Escherichia coli isolate J53 harboring p7A containing beta-lactamase OXA-48 located within transposon Tn1999 by Etest method; in short: as §1
Escherichia coli [27] = experiment: Antimicrobial activity against Escherichia coli isolate J53 harboring pE containing beta-lactamase OXA-48 located within transposon Tn1999.2 by Etest method; in short: as §1
Escherichia coli [28] = experiment: Antimicrobial activity against Escherichia coli isolate J53 harboring p4A containing beta-lactamase OXA-48 located within transposon Tn1999 by Etest method; in short: as §1
Escherichia coli [29] = experiment: Antimicrobial activity against Escherichia coli isolate J53 harboring p5A containing beta-lactamase OXA-48 located within transposon Tn1999 by Etest method; in short: as §1
Escherichia coli [30] = experiment: Antimicrobial activity against Escherichia coli isolate J53 harboring pI-1 containing beta-lactamase OXA-48 located within transposon Tn1999.2 by Etest method; in short: as §1
Klebsiella pneumoniae [31] = experiment: Antimicrobial activity against Klebsiella pneumoniae isolate Kp4A expressing beta-lactamase OXA-48 and CTX-M-15 by Etest method
Escherichia coli [32] = experiment: Antimicrobial activity against Escherichia coli isolate J53 harboring pA-1 containing beta-lactamase OXA-48 located within transposon Tn1999 by Etest method; in short: as §1
Escherichia coli [33] = experiment: Antimicrobial activity against Escherichia coli isolate J53 harboring pI-2 containing beta-lactamase OXA-48 located within transposon Tn1999.2 by Etest method; in short: as §1
Escherichia coli [34] = experiment: Antimicrobial activity against Escherichia coli isolate TOP10 harboring pPR containing beta-lactamase and TEM-101 by Etest method; in short: as §3
Escherichia coli [35] = experiment: Antimicrobial activity against Escherichia coli isolate J53 by Etest method; in short: as §1
Escherichia coli [36] = experiment: Antimicrobial activity against Escherichia coli isolate TOP10 by Etest method; in short: as §3

SMILES	MIC (Escherichia coli [1]) [µg/mL]	MIC (Escherichia coli [2]) [µg/mL]	MIC (Klebsiella pneumoniae [3]) [µg/mL]	MIC (Escherichia coli [4]) [µg/mL]	MIC (Escherichia coli [6]) [µg/mL]	MIC (Escherichia coli [7]) [µg/mL]	MIC (Escherichia coli [8]) [µg/mL]	MIC (Klebsiella pneumoniae [9]) [µg/mL]	MIC (Providencia rettgeri) [µg/mL]	MIC (Klebsiella pneumoniae [10]) [µg/mL]	MIC (Klebsiella pneumoniae [11]) [µg/mL]	MIC (Klebsiella pneumoniae [12]) [µg/mL]	MIC (Citrobacter freundii) [µg/mL]	MIC (Enterobacter cloacae [13]) [µg/mL]	MIC (Enterobacter cloacae [14]) [µg/mL]	MIC (Escherichia coli [15]) [µg/mL]	MIC (Klebsiella pneumoniae [16]) [µg/mL]	MIC (Escherichia coli [17]) [µg/mL]	MIC (Escherichia coli [18]) [µg/mL]	MIC (Klebsiella pneumoniae [20]) [µg/mL]	other results
C[C@@H](O)[C@H]1C(=O)N2C(C(=O)O)=C(SCCNC=N)C[C@H]12 [IMIPENEM ANHYDROUS]	0.5 (≈ 1.67 µM)	0.75 (≈ 2.51 µM)	16 (≈ 53.4 µM)	24 (≈ 80.2 µM)	0.75 (≈ 2.51 µM)	0.75 (≈ 2.51 µM)	4 (≈ 13.4 µM)	64 (≈ 214 µM)	> 32	> 32	> 32	0.75 (≈ 2.51 µM)	> 32	0.5 (≈ 1.67 µM)	0.75 (≈ 2.51 µM)	0.38 (≈ 1.27 µM)	0.5 (≈ 1.67 µM)	0.5 (≈ 1.67 µM)	0.75 (≈ 2.51 µM)	> 32	MIC (Klebsiella pneumoniae [5]): > 16 µg/mL; MIC (Klebsiella pneumoniae [19]): 24 µg/mL (≈ 80.2 µM); MIC (Escherichia coli [21]): 0.5 µg/mL (≈ 1.67 µM); MIC (Klebsiella pneumoniae [22]): 24 µg/mL (≈ 80.2 µM); MIC (Klebsiella pneumoniae [23]): 2 µg/mL (≈ 6.68 µM); MIC (Escherichia coli [24]): 0.75 µg/mL (≈ 2.51 µM); MIC (Klebsiella pneumoniae [25]): > 32 µg/mL; MIC (Escherichia coli [26]): 0.75 µg/mL (≈ 2.51 µM); MIC (Escherichia coli [27]): 2 µg/mL (≈ 6.68 µM); MIC (Escherichia coli [28]): 0.38 µg/mL (≈ 1.27 µM); MIC (Escherichia coli [29]): 0.38 µg/mL (≈ 1.27 µM); MIC (Escherichia coli [30]): 0.5 µg/mL (≈ 1.67 µM); MIC (Klebsiella pneumoniae [31]): > 32 µg/mL; MIC (Escherichia coli [32]): 2 µg/mL (≈ 6.68 µM); MIC (Escherichia coli [33]): 0.5 µg/mL (≈ 1.67 µM)
C[C@@H](O)[C@H]1C(=O)N2C(C(=O)O)=C(S[C@@H]3CN[C@H](C(=O)N(C)C)C3)[C@H](C)[C@H]12 [MEROPENEM]	0.12 (≈ 0.313 µM)	0.19 (≈ 0.495 µM)	32 (≈ 83.4 µM)	24 (≈ 62.6 µM)	0.12 (≈ 0.313 µM)	0.12 (≈ 0.313 µM)	0.19 (≈ 0.495 µM)	64 (≈ 167 µM)	> 32	> 32	> 32	0.5 (≈ 1.3 µM)	> 32	0.5 (≈ 1.3 µM)	0.75 (≈ 1.96 µM)	0.094 (≈ 0.245 µM)	0.5 (≈ 1.3 µM)	0.094 (≈ 0.245 µM)	0.5 (≈ 1.3 µM)	> 32	MIC (Escherichia coli [34]): 0.25 µg/mL (≈ 0.652 µM); MIC (Escherichia coli [35]): 0.06 µg/mL (≈ 0.156 µM); MIC (Escherichia coli [36]): 0.06 µg/mL (≈ 0.156 µM); MIC (Escherichia coli [21]): 0.5 µg/mL (≈ 1.3 µM); MIC (Klebsiella pneumoniae [23]): 2 µg/mL (≈ 5.22 µM); MIC (Escherichia coli [24]): 0.12 µg/mL (≈ 0.313 µM); MIC (Klebsiella pneumoniae [25]): > 32 µg/mL; MIC (Escherichia coli [26]): 0.12 µg/mL (≈ 0.313 µM); MIC (Escherichia coli [27]): 2 µg/mL (≈ 5.22 µM); MIC (Escherichia coli [28]): 0.094 µg/mL (≈ 0.245 µM); MIC (Escherichia coli [29]): 0.094 µg/mL (≈ 0.245 µM); MIC (Escherichia coli [30]): 0.094 µg/mL (≈ 0.245 µM); MIC (Klebsiella pneumoniae [31]): > 32 µg/mL; MIC (Escherichia coli [32]): 0.25 µg/mL (≈ 0.652 µM); MIC (Escherichia coli [33]): 0.094 µg/mL (≈ 0.245 µM)
